Screening results: PubChem BioAssay, several laboratories
MEKK3 PB1 HTS: modulators (inhibitors or enhancers) of MEK5 binding to human MEKK3 PB1 domain | Q99759 | bead-based flow cytometry, Alexa488-MEK5 binding to MEKK3; actives lie on both sides; 0 = blocked by unlabeled MEK5, 100 = vehicle | binding response (% of control), % at 10 µM | actives 1.4% (n = 290,000) | AID 1529;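 active means binding response more than 3 SD above or below the average of its plate-row segment, actives on both sides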;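 further: Alexa488 bead fluorescence after subtracting the streptavidin-only scavenger bead signal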
Target sequence (Q99759 whole entry, looked up, the tested form may be a part): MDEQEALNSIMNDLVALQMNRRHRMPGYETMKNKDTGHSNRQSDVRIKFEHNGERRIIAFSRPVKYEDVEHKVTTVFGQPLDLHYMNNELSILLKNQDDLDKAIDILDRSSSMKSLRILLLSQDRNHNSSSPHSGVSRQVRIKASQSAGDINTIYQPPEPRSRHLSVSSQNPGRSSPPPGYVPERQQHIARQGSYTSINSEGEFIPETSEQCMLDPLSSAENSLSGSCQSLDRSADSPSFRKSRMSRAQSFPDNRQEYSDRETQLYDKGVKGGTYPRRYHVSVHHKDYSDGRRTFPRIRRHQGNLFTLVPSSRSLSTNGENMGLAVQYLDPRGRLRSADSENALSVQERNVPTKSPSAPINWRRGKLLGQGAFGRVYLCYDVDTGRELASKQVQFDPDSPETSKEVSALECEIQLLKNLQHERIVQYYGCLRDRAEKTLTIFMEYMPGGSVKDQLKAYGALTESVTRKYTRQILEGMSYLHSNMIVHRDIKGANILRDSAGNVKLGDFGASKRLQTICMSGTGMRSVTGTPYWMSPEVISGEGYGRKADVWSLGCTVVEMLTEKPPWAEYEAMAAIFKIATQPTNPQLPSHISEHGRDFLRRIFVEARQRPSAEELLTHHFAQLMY
PREPL inh: inhibitors of human prolyl oligopeptidase-like enzyme PREPL; Q4J6C6; recombinant PREPL, fluorescence polarization activity-based probe; inhibition, % at 5.96 µM; actives 0.68% (n = 320,000); AID 2751; in the data active means inhibition above about 43%;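 further: 0% = enzyme with DMSO and 100% = wells lacking enzyme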
MEKK2 mut-MEK5: signal of MEK5 binding to mutant human MEKK2 PB1 domain | bead flow cytometry, Alexa488-MEK5 binding to MEKK2 mutant | percent response, % at 10 µM | actives 0.35% (n = 290,000) | AID 1530; in the data active means percent response above about 24%, passing the limit was not always enough
Apaf1 inhib: blocks human Apaf-1 apoptosome activity. O14727. reconstituted apoptosome caspase-3 activity, DEVD-Rh110 fluorescence. inhibition, % at 20 µM. actives 0.71% (n = 330,000). AID 489030; active means inhibition of at least 40% at 20 µM;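 further: plate controls were DMSO wells for no effect and DEVD-CHO caspase inhibitor wells for full effect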
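Medium: Hepes buffer, pH 7.5 / System: biochemical Apaf-1 apoptosome reconstitution / Measured by: Rh110 fluorescence, excitation 480 nm, emission 540 nm / Times: compound with Apaf-1, dATP, procaspase-3 30 min, then 50 min reaction, room temperature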
MEKK2wt PB1 HTS: raises or lowers MEK5 binding to wildtype human MEKK2 PB1 domain | binding response (% of control), % at 10 µM | AID 1531 | Q9Y2U5 | bead flow cytometry, Alexa488-MEK5 binding to MEKK2 WT; actives lie on both sides | actives 1.1% (n = 290,000); in the data active means binding response below about 67% or above about 130%
UBC13 inh: blocks human UBC13 polyubiquitin chain formation. TR-FRET. inhibition, % at 20 µM. actives 0.47% (n = 330,000). AID 485273; in the data active means inhibition above about 45%, passing the limit was not always enough
MEKK2wt confirm: raises or lowers MEK5 binding to wildtype human MEKK2, retest. binding response (% of control), % at 10 µM. actives 2.4% (n = 5,900). AID 1892. shares compounds with MEKK3 PB1 HTS. bead flow cytometry, Alexa488-MEK5 binding to MEKK2 WT; actives lie on both sides; in the data active means binding response below about 16% or above about 210%; inactive means in between
MEKK2mut confirm: signal of MEK5 binding to mutant human MEKK2, retest; actives 2% (n = 5,900); percent response, % at 10 µM; bead flow cytometry, Alexa488-MEK5 binding to MEKK2 mutant; shares compounds with MEKK3 PB1 HTS; in the data active means percent response mostly above about 71%, no sharp cut-off; inactive means mostly below about 38%;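 further: higher means compound restores mutant binding toward wildtype level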
MEKK3 confirm: confirmation of inhibitors of MEK5 binding to human MEKK3; shares compounds with MEKK3 PB1 HTS; bead flow cytometry, Alexa488-MEK5 binding to MEKK3; hits give low values; binding response (% of control), % at 10 µM; actives 1.8% (n = 5,900); AID 1894;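 active means binding response below 72% of control, or above a set upper limit, though filed actives all read lower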;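 further: 100% = DMSO only wells and 0% = binding blocked by excess unlabeled MEK5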
* marks the source's active call; other numbers are inactive results; . = no result shown; [ ] = another dose, or the depositor's remark. Sampled rows, rich in hits. Any-hit rate of the full collection: about 3.1%.

SMILES	MEKK3 PB1 HTS	PREPL inh	MEKK2 mut-MEK5	Apaf1 inhib	MEKK2wt PB1 HTS	UBC13 inh	MEKK2wt confirm	MEKK2mut confirm	MEKK3 confirm
O=C(c1c[nH]c(C(=O)C(Cl)(Cl)Cl)c1)c1ccc(F)cc1Cl	1.0*[inhibitor]	2	-23	-1	-2.0*[inhibitor]	7	104	3	107
CCOC(=O)C1=CN(Cc2ccco2)S(=O)(=O)N(CC)C1c1ccc(C(F)(F)F)cc1 (centres undefined)	.	.	.	14	.	.	.	.	.
CNC(=O)N(O)C1N(NC(=O)Nc2cccc3ccccc23)C(=S)SC1(C)C (centres undefined)	132*	1	1	5	105	-4	101	3	100
Cc1ccc(NC2CC(C)NC(=S)N2)cc1 (centres undefined)	85	-10	-16	-3	87	3	.	.	.
CCn1cc(Br)c(C(=O)NCc2ccco2)n1	43*[inhibitor]	12	-25	-1	65	-9	101	-3	101
Cc1ccc(C(=O)N(CC(=O)NC2CCCC2)c2ccccc2Cl)s1	99	-6	-1	3	98	4	.	.	.
NC(=O)c1cc2cc(Br)ccc2o/c1=N/NC(=O)c1cccc(F)c1	102	.	1	4	102	1	.	.	.
Cc1ccc(CNC(=O)C2CC(=O)N(CCC(C)C)C2)cc1 (centres undefined)	5.0*[inhibitor]	-4	-45	-3	8.0*[inhibitor]	23	99	-8	99
Cc1nn(C2CCS(=O)(=O)C2)c2nc(C3CC3)cc(C(=O)Nc3cccc(C#N)c3)c12 (centres undefined)	.	.	.	17	.	5	.	.	.
N#C/C(=C(/O)COC(=O)c1ccc(C#N)cc1)c1nc2ccccc2s1	94	6	0	6	-1.0*[inhibitor]	-8	96	1	98
Cc1ccc2c(Cl)c(C)c(N3CCCCC3)nc2n1	131*	4	1	1	105	0	106	3	106
CCN1C(=O)/C(=C\c2ccncc2)SC1=S	97	-15	-8	13	99	-12	.	.	.
O=C(N=C1SC2CS(=O)(=O)CC2N1CCc1ccccc1)C1CCCCC1 (centres undefined)	96	-5	1	0	97	-7	.	.	.
O=C(CCSCc1ccccc1Cl)NC1CCCC1	2.0*[inhibitor]	3	-15	-6	2.0*[inhibitor]	-9	107	3	104
CCN(CC)C(=O)CC(c1ccc(OC)cc1)c1c(OC)cc(OC)c2ccc(=O)oc12 (centres undefined)	117	10	4	11	145*	8	102	2	100
Oc1c(Cl)cc(Cl)cc1/C=N/Nc1ncc(Br)cn1	138*	19	1	4	126	-11	102	-3	100
C[C@H]1COC(=O)[C@H](Cc2ccc(F)cc2)C/C=C\C[C@H](CC(=O)N(CCO)Cc2ccccc2)C(=O)N1	.	12	.	6	.	-9	.	.	.
Cc1ccc(C(=O)Nc2cccc(C(F)(F)F)c2)cc1NC(=O)c1c[nH]c2cc(C(F)(F)F)ccc2c1=O	.	12	.	-1	.	-25	.	.	.
COc1cccc(CN(C)C(=O)c2[nH]c(C)c(C(C)=O)c2C)c1OC	94	8	-5	6	96	-10	.	.	.
C=CCc1ccc(OCCCOc2ccc(C)c(C)c2)c(OC)c1	80*[inhibitor]	-2	-10	10	91	-17	99	-6	99
COc1ccc(C2C3=C(CC(C)(C)CC3=O)Oc3ncn(Cc4ccco4)c(=N)c32)cc1 (centres undefined)	2.0*[inhibitor]	10	-26	9	-1.0*[inhibitor]	-4	105	7	103
CCN(CC)c1ccc(C=Nc2ccc(C)cc2)c(O)c1	95	6	-6	5	69*[inhibitor]	3	84	-15	92
COc1cccc(OC)c1-c1nn2c(-c3cc(-c4ccccc4)n[nH]3)nnc2s1	78*[inhibitor]	28	-12	53*	80	25	32	-26	48*
Cc1ccc2c(c1)N(C(C)C(=O)NCc1cccs1)C(=O)CO2 (centres undefined)	104	6	7	-20	107	-6	.	.	.
CO/N=C/c1ccc(Oc2ccc(C)cc2)nc1	111	-1	26*	6	114	-1	98	-3	100
SMILES	MEKK3 PB1 HTS	PREPL inh	MEKK2 mut-MEK5	Apaf1 inhib	MEKK2wt PB1 HTS	UBC13 inh	MEKK2wt confirm	MEKK2mut confirm	MEKK3 confirm
Cc1cc(NC(=O)c2cc(-c3ccc(C)s3)nc3ccccc23)no1	105	0	8	7	104	40	.	.	.
Nc1nc(Cl)cc(Sc2ccc3ccccc3c2)n1	115	-18	26*	11	119	0	111	4	106
Cc1ccc(S(=O)(=O)N2CCN(C(=O)CN3C(=O)CNC3=O)CC2)cc1	.	3	.	-19	.	-4	.	.	.
COc1ccc(-c2noc(=O)[nH]2)cc1	103	0	-1	-12	100	5	.	.	.
COc1cc(C2CC(=O)Oc3c(C(CCN4CCOCC4)c4ccc(N(C)C)cc4)c(OC)cc(OC)c32)cc(OC)c1OC (centres undefined)	104	38	4	9	106	15	.	.	.
Cc1ccc(S(=O)(=O)N2CCOC2CNC(=O)C(=O)NCc2ccc(Cl)cc2)cc1 (centres undefined)	96	-1	2	16	100	-2	.	.	.
CC(C(=O)Nc1ccc(F)c(F)c1F)N(C)CCOc1ccccc1 (centres undefined)	102	-24	2	8	100	7	.	.	.
CCC(C)c1ccc(NC(=O)Nc2cnccn2)cc1 (centres undefined)	102	5	4	13	106	-2	.	.	.
COc1ccccc1C(CNC(=O)C1CC(=O)N(Cc2ccc(C)cc2)C1)N1CCCC1 (centres undefined)	.	-5	.	25	.	19	.	.	.
CCCN(C(=O)CCOc1ccc(C(C)(C)C)cc1)c1c(N)n(Cc2ccccc2)c(=O)[nH]c1=O	.	-4	.	7	.	-9	.	.	.
N#CC1=C(S)N(c2ccccc2)C(c2ccc(-c3cccc(Cl)c3)o2)NC1=O (centres undefined)	130*	16	0	-11	101	-11	95	-7	100
